# MC4R antag cAMP = human MC4R antagonism in cAMP assay. MC4R-expressing cells, MTII-stimulated cAMP, LANCE TR-FRET. inhibition, % at 6.5 µM. hit rate 0.48% among 360,000;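 active = inhibition above its plate's cutoff, the mean of tested wells on that plate plus 3 SD, cut at about 29% in these data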;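 also: 0% = Melanotan II alone and 100% = Melanotan II plus saturating MCL0020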
#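 Material: U2OS-MC4R stable cell line | Reagent: Melanotan II challenge after compound preincubation | Doses: One concentration, 6.5 µM nominal | Incubation: 30-min compound preincubation, 1-h Melanotan II challenge, 1-h detection, room temperature | Signal: TR-FRET cAMP assay | Replicates: One well per compound, no replicates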
# HTR2A ag = agonists of mouse serotonin 5-HT2A receptor (HTR2A); P35363; CHO-K1 mHTR2A beta-arrestin complementation, luminescence; percent of 30 µM serotonin response; activation, % at 7.6 µM; hit rate 0.66% among 360,000; AID 624169;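 active = activation above a run cutoff, the mean activation of all tested compounds plus 3 SD, cut at about 14% in these data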;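 also: 0% = plate median of compound wells and 100% = 30 µM serotonin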
# MC4R barr agon = activates human MC4R beta-arrestin recruitment; P32245; U2OS MC4R beta-arrestin complementation, luminescence; percent of melanotan II response, DMSO zero; activation, % at 8.9 µM; hit rate 0.98% among 360,000; AID 540308;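 active = activation above a per-plate cutoff, the mean activation of sample wells on that plate plus 3 SD, cut at about 8% in these data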
# EBI2 antag = antagonists of human EBI2 receptor | EBI2 beta-arrestin recruitment, luminescence, 7a,25-OHC stimulated | inhibition, % at 5 µM | hit rate 0.81% among 360,000 | AID 651636; in the data active = inhibition above about 38%;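 also: enzyme fragment complementation signal reports receptor beta-arrestin coupling in cells; 0% = agonist plus DMSO wells and 100% = wells without agonist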
# OPRM1 ag = activates human mu opioid receptor in HTR2A counterscreen. shares compounds with HTR2A ag. U2OS OPRM1 beta-arrestin PathHunter, luminescence; DMSO 0%, DAMGO 9.3 µM 100%. activation, % at 9.3 µM. hit rate 5.3% among 2,300. AID 624380;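 active = mean activation above the mean of DMSO-only wells plus 3 SD, cut at about 0.5% in these data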
# Target sequence (P35372 whole entry, looked up): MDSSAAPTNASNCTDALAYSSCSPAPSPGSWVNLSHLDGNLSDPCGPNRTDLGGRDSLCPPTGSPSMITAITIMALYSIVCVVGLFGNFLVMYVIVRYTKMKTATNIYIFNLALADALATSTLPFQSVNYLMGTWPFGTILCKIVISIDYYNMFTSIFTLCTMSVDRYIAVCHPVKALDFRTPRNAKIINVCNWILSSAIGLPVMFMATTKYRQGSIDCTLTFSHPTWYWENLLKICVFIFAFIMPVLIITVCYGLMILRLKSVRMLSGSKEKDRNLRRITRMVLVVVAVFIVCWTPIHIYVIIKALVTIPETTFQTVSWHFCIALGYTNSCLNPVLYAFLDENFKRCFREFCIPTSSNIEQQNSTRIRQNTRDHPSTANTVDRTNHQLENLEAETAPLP
# m5-HT2A ag conf = mouse HTR2A agonism confirmed; shares compounds with HTR2A ag; activation, % at 7.6 µM; hit rate 19% among 2,300; AID 624381; CHO-K1 PathHunter beta-arrestin recruitment, luminescence; DMSO 0%, 30 µM serotonin 100%;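 active = mean activation across triplicates above the hit threshold derived in the original primary screen, cut at about 15% in these data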
# An asterisk follows results filed as active; . = not tested or not shown. Hits are enriched below; roughly 2.8% of the tested compounds scored in any of these assays.
SMILES,MC4R antag cAMP,HTR2A ag,MC4R barr agon,EBI2 antag,OPRM1 ag,m5-HT2A ag conf
C=C1CC2C3CC[C@@]4(OCOC45COCO5)[C@@]3(C)C(O)CC2[C@@]2(C)CCC(=O)C=C12 (some centres not stated),2,15*,0,5,-1,-1
Cc1ccc(-c2nc3cc(N)ccc3o2)cc1,0,-2,1,-11,.,.
CCOc1ccccc1N1CCN(C(=O)c2ccc(NS(=O)(=O)c3ccc4[nH]c(=O)[nH]c4c3)cc2)CC1,-1,-14,3,-2,.,.
CC(C)(C)c1ccc(C(=O)N2CCN(c3nc4ccccc4o3)CC2)cc1,16,17*,0,-4,0,-1
COC(=O)[C@H]1C[C@@]2(O)CN(S(=O)(=O)c3ccc(C)cc3)C[C@@]2(OC(=O)NCc2ccccc2F)C[C@H]1C(=O)OC,7,19*,2,-1,0,-2
CC(C)c1cc(=O)[nH]c(N2CCN(Cc3ccc4c(c3)OCO4)CC2)n1,6,20*,0,-1,0,19*
COc1ccc(N2CCN(C(c3cccs3)C(C)NC(=O)c3ccco3)CC2)cc1 (configuration not stated),4,-6,-2,5,.,.
COC(=O)c1ccc2c(c1)N(C)S(=O)(=O)c1cnc(SCC(=O)C(C)(C)C)nc1-2,4,3,2,-8,.,.
Cc1c(C(=O)N2CC(C)OC(C)C2)[nH]c2ccc(Br)cc12 (configuration not stated),7,-2,-1,-8,.,.
O=C(/C=C/c1ccccc1)NC(=S)Nc1ccc2c3c(cccc13)CC2,1,1,-2,-1,.,.
Cc1ccccc1OCc1nnc(SCC(=O)Nc2ccc3c(c2)OCO3)n1C,-3,-6,-2,5,.,.
CNC[C@H](O)c1ccc(O)c(O)c1,-19,50*,1,-15,0,165*
C=CCOC(=O)c1ccccc1C(=O)OCC1CO1 (configuration not stated),2,23*,-1,-4,0,4
Cc1cccc(CN2CCN(C3CN(Cc4ccc(F)cc4)S(=O)(=O)C3)CC2)c1 (configuration not stated),.,18*,.,-4,-1,1
CN1CCc2cccc3c2[C@@H]1Cc1ccc(O)c(O)c1-3,-7,38*,-1,0,0,97*
CC[C@@H]1C=C(C(=O)O)[C@H](c2ccc(Cl)cc2)N1S(=O)(=O)c1ccc(C)cc1,13,17*,0,-6,-1,-1
C#CCn1cc(CNC[C@H]2O[C@@H](n3cnc4c(=O)[nH]c(N)nc43)[C@H](O)[C@@H]2O)c2ccccc21,.,4,.,4,.,.
c1ccc(N2CCN(Cc3ccsc3)CC2)nc1,-2,35*,-1,-16,-1,102*
CCOC(=O)c1c(O)c2c(n(Cc3ccco3)c1=O)CCCC2,-4,15*,3,-14,0,6
Cc1c(C(=O)OCC(=O)NCCN2C(=O)CSC2=O)cccc1[N+](=O)[O-],5,-4,-2,-4,.,.
COc1ccccc1N(CC(=O)N/N=C(\C)c1ccc(F)cc1)S(=O)(=O)c1ccccc1,4,-5,0,10,.,.
CCc1cccc(C)c1NC(=O)C1CC(=O)N(C2CCCC2)C1 (configuration not stated),0,0,-3,-3,.,.
Cc1ccc(S(=O)(=O)N/N=C/c2c(F)cccc2Cl)cc1,7,15*,-2,-5,-1,-3
COc1ccc(N2CCN(C(=O)CSc3ccc([N+](=O)[O-])cc3)CC2)cc1,-1,1,-1,34,.,.
Cc1ccc(S(=O)(=O)NC(CC(=O)N2CCOCC2)c2ccco2)cc1 (configuration not stated),-1,43*,2,-1,-1,0
SMILES,MC4R antag cAMP,HTR2A ag,MC4R barr agon,EBI2 antag,OPRM1 ag,m5-HT2A ag conf
CC(CNC(=O)CC[C@H]1O[C@@H](n2ccc(=O)[nH]c2=O)[C@H](O)[C@@H]1O)c1ccccc1 (some centres not stated),.,0,.,-4,.,.
CN(C)c1ccc(C(=O)c2ccccc2C(=O)O)c(O)c1,8,17*,-1,-4,-1,-2
COc1ccc2c(c1)[nH]c1c(=O)n(/N=C/C3C(C)C=C(C)CC3C)c(=O)[nH]c12 (configuration not stated),5,-1,-1,-10,.,.
CC(C)NC(=O)C1(C)CCN1C(=O)c1cccn1C (configuration not stated),5,-3,0,-2,.,.
O=C(c1ccc(F)cc1)N1CCN(S(=O)(=O)c2ccc3c(c2)OCCO3)CC1,9,2,-1,8,.,.
O=C(CN1CCN(Cc2ccc(Cl)cc2)CC1)N/N=C/c1ccncc1,2,3,1,1,.,.
CCOC(=O)[C@H]1[C@H]2COc3ccc(OC)cc3[C@@H]2N2C(=O)c3cc(OC)ccc3NC(=O)[C@@]12C,3,2,-3,0,.,.
COC(=O)c1ccc(S(=O)(=O)NCc2ccccn2)n1C,13,2,3,-12,.,.
CC(=O)Nc1cc(-c2cccc(C(=O)NCCO)c2)cn2c(-c3ccc(F)cc3)cnc12,23,0,3,-2,.,.
COc1ccc(OC)c(NC(=O)CSc2nc3[nH]c(=O)[nH]c(=O)c3s2)c1,3,18*,0,3,-1,1
Cn1c(=O)c2c(nc(Sc3ncccn3)n2Cc2ccccc2Cl)n(C)c1=O,-5,7,-2,-5,.,.
C=C(Br)CN1[C@@H](Cc2ccccc2)[C@H](O)[C@@]23C=C[C@@H](C[C@@H]2S1(=O)=O)O3,4,3,-1,-6,.,.
CCOC(=O)c1ccccc1NC(=O)c1ccc2c(SCC(=O)O)c3c(nc2c1)CCCC3,18,15*,3,-2,-1,-1
O=C(C1CCN(CCCc2ccccc2)CC1)N1CCCCC1,0,20*,3,-6,-1,45*
CCSc1nc2ccccc2c(=O)n1C1CCOC(C)(C)C1 (configuration not stated),9,-5,1,0,.,.
CN1C(=O)C(CC(=O)NC2CCCCC2)SC1=Nc1ccccc1 (configuration not stated),3,23*,-1,-11,-1,-3
O=S(=O)(Nc1ccc2oc(-c3ccccc3)nc2c1)c1ccccc1,8,15*,3,3,0,4
COc1cc(OC)c2c(-c3ccccc3)cc(=O)oc2c1C(CCN1CCN(c2ccccc2)CC1)c1ccc(N(C)C)cc1 (configuration not stated),5,17*,-2,-10,-1,22*
Cc1ccc(CN2CC(N3CCN(Cc4cccc(C)c4)CC3)CS2(=O)=O)cc1 (configuration not stated),.,31*,.,-2,0,11

# Bioassay records deposited in PubChem by several laboratories.
